According to ChEMBL document CHEMBL1142307, “Design, synthesis, and radiosensitizing activities of sugar-hybrid hypoxic cell radiosensitizers” (Bioorg Med Chem, 2008):

Key:
[1] = Radiosensitizing activity at hypoxic mouse EMT6/KU cells assessed as enhancement ratio relative to etanidazole; type: functional
[2] = Partition coefficient by Shake flask method; type: physicochemical; settings: octanol/water
Summary of the method: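 1 mg compound dissolved in 0.1 M phosphate buffer pH 7.40 as stock; absorbance read at 325 nm before partitioning. 3 mL stock stirred vigorously with phosphate buffer-saturated n-octanol (20–300 mL) at room temperature for 2 h. Aqueous phase absorbance at 325 nm measured after phase separation; P_oct calculated from pre/post absorbance.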

SMILES	Ratio [1]	P (partition coefficient) [2]
CC(=O)OC[C@H]1O[C@H](OCCN(C)C(=O)Cn2ccnc2[N+](=O)[O-])[C@@H](OC(C)=O)[C@@H](OC(C)=O)[C@@H]1OC(C)=O	1.88	0.0697
CC(=O)OC[C@H]1O[C@@H](OCCN(C)C(=O)Cn2ccnc2[N+](=O)[O-])[C@H](OC(C)=O)[C@@H](OC(C)=O)[C@H]1OC(C)=O	1.63	0.0355
CN(CCO)C(=O)Cn1ccnc1[N+](=O)[O-]	1.75	0.056
CN(CCO[C@@H]1O[C@H](CO)[C@H](O)[C@H](O)[C@H]1O)C(=O)Cn1ccnc1[N+](=O)[O-]	1.4	< 0.01
CN(CCO[C@@H]1O[C@H](CO)[C@@H](O)[C@H](O)[C@H]1O)C(=O)Cn1ccnc1[N+](=O)[O-]	1.33	< 0.01
CC(=O)N[C@H]1[C@H](OCCN(C)C(=O)Cn2ccnc2[N+](=O)[O-])O[C@H](COC(C)=O)[C@H](OC(C)=O)[C@@H]1OC(C)=O	1.47	0.051
CC(=O)N[C@H]1[C@H](OCCN(C)C(=O)Cn2ccnc2[N+](=O)[O-])O[C@H](CO)[C@H](O)[C@@H]1O	1.43	< 0.01
CN(CCO[C@H]1O[C@H](CO)[C@@H](O)[C@H](O)[C@@H]1O)C(=O)Cn1ccnc1[N+](=O)[O-]	1.41	< 0.01
CC(=O)OC[C@H]1O[C@@H](OCCN(C)C(=O)Cn2ccnc2[N+](=O)[O-])[C@H](OC(C)=O)[C@@H](OC(C)=O)[C@@H]1OC(C)=O	2.3	0.105
